Laboratory results as given in ChEMBL document CHEMBL4346670, “Discovery of Novel Janus Kinase (JAK) and Histone Deacetylase (HDAC) Dual Inhibitors for the Treatment of Hematological Malignancies” (J Med Chem, 2019).

Experiments:
[1] = biological target: Tyrosine-protein kinase JAK2 (Homo sapiens, UniProt O60674); assay: Inhibition of recombinant human JAK2 using Ulight-CAGAGAIETDKEYYTVKD as substrate measured after 60 mins by LANCE assay
[2] = biological target: Non-receptor tyrosine-protein kinase TYK2 (Homo sapiens, UniProt P29597); assay: Inhibition of recombinant human TYK2 using Ulight-CAGAGAIETDKEYYTVKD as substrate measured after 60 mins by LANCE assay
How it was run: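 Human recombinant JAK enzyme assays run by a contract lab. IC50 was taken from a non-linear curve fit, with all parameters allowed to float. Assays were run in replicate (n>2) and reported as mean ± SD.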

[3] = biological target: T1, Protein deacetylase HDAC6 (Homo sapiens, UniProt Q9UBN7); assay: Inhibition of HDAC6 (unknown origin) using Boc-Lys(acetyl)-AMC as substrate preincubated for 5 mins followed by substrate addition and measured after 30 mins by fluorescence assay
T1 sequence (Q9UBN7 whole entry): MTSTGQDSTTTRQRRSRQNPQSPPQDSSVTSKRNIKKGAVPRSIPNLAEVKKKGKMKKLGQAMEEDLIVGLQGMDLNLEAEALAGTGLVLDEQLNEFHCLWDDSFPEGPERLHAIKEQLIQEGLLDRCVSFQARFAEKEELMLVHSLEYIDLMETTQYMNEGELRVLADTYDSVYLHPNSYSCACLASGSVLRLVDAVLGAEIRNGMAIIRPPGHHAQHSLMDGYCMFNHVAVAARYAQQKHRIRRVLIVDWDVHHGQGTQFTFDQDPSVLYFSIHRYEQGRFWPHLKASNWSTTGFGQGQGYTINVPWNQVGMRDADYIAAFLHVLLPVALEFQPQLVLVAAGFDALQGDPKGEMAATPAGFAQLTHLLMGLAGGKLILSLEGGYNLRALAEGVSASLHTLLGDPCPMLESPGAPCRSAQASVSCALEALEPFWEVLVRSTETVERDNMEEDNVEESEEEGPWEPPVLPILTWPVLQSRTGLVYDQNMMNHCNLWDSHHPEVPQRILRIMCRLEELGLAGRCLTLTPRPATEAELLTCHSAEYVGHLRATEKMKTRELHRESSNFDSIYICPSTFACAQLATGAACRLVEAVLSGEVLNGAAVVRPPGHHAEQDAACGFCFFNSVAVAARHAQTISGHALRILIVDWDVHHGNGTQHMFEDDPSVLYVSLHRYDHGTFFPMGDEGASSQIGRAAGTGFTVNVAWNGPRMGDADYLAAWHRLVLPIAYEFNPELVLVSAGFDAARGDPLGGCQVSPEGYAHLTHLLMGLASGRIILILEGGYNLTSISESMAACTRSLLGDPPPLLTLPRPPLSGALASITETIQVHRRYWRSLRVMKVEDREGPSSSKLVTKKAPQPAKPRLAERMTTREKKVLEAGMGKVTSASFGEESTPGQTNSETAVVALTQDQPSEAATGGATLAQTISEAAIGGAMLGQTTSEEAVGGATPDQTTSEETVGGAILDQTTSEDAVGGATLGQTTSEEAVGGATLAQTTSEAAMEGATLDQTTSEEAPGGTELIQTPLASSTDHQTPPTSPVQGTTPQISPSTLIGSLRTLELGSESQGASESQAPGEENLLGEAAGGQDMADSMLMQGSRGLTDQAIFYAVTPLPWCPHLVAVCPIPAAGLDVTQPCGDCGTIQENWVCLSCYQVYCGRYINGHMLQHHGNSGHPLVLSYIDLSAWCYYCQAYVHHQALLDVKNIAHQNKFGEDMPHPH

[4] = tested on: HEL; assay: Induction of apoptosis in HEL cells assessed as late apoptotic cells at 1 uM after 24 hrs by Annexin-V/propidium iodide staining-based flow cytometric analysis (reference value: 0.023%); assay type: functional, Homo sapiens
[5] = biological target: Mitogen-activated protein kinase 8 (Homo sapiens) (UniProt P45983); assay: Inhibition of recombinant human JNK1 at 200 nM using Ulight-CFFKNIVTPRTPPPSQGK-amide as substrate measured after 60 mins by LANCE method relative to control
How it was run: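 Part of an 85-kinase selectivity panel run by a contract lab, with the test compound at 20 nM and at 200 nM. Each human recombinant kinase's phosphorylation of its peptide substrate was measured following the JAK assay method. Activity is given as percent inhibition.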

[6] = MRT (0 to t) in CD1(ICR) mouse at 1 mg/kg, iv by LC-MS/MS analysis; assay type: ADME, organism-based; details: in vivo
[7] = biological target: Vascular endothelial growth factor receptor 3 (Homo sapiens) (UniProt P35916); assay: Inhibition of recombinant human FLT4 at 20 nM using Ulight-CAGAGAIETDKEYYTVKD as substrate measured after 90 mins by LANCE method relative to control
How it was run: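 Part of an 85-kinase selectivity panel run by a contract lab. The test compound was screened at 20 nM and 200 nM against human recombinant kinases. Activity was quantified as phosphorylation of a ULight-labelled peptide substrate, read by LANCE detection. Percent inhibition was taken relative to control. The method is the same one used for JAKs.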

[8] = species: Homo sapiens; assay: Inhibition of recombinant human PKA at 20 nM using Ulight-RRRSLLE peptide as substrate measured after 10 mins by LANCE assay relative to control
[9] = biological target: cAMP-dependent protein kinase catalytic subunit PRKX (Homo sapiens) (UniProt P51817); assay: Inhibition of recombinant human PRKX at 20 nM using Ulight-RRRSLLE as substrate measured after 30 mins by LANCE method relative to control
[10] = biological target: Calcium/calmodulin-dependent protein kinase type 1 (Homo sapiens) (UniProt Q14012); assay: Inhibition of recombinant human CAMK1alpha at 20 nM using CREBtide as substrate measured after 30 mins by LANCE assay relative to control
How it was run: (§1)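 Single-concentration screen within an 85-kinase panel run by a contract lab, with each compound tested at 20 nM and 200 nM. Human recombinant enzymes were used. Activity was quantified as phosphorylation of a peptide substrate read by LANCE time-resolved detection, and inhibition was expressed relative to control, using the same format as the JAK assay.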

[11] = biological target: Ribosomal protein S6 kinase alpha-4 (Homo sapiens) (UniProt O75676); assay: Inhibition of recombinant human MSK2 at 20 nM using biotinyl-beta […] AAAARARTSSFAEPG after 15 mins by HTRF method relative to control
[12] = MRT (0 to t) in CD1(ICR) mouse at 1 mg/kg, ip by LC-MS/MS analysis; assay type: ADME, organism-based; details: in vivo
[13] = biological target: Serine/threonine-protein kinase DCLK1 (Homo sapiens) (UniProt O15075); assay: Inhibition of recombinant human DCAMKL1 at 200 nM using CREBtide as substrate measured after 60 mins by LANCE method relative to control; how it was run: as §1
[14] = biological target: Testis-specific serine/threonine-protein kinase 1 (Homo sapiens) (UniProt Q9BXA7); assay: Inhibition of recombinant human TSSK1 at 20 nM using Ulight-RRRSLLE as substrate measured after 60 mins by LANCE method relative to control
[15] = biological target: Hepatocyte growth factor receptor (Homo sapiens) (UniProt P08581); assay: Inhibition of recombinant human c-MET at 200 nM using Ulight-CAGAGAIETDKEYYTVKD as substrate measured after 60 mins by LANCE method relative to control

Chain of Non-receptor tyrosine-protein kinase TYK2 (P29597 whole entry): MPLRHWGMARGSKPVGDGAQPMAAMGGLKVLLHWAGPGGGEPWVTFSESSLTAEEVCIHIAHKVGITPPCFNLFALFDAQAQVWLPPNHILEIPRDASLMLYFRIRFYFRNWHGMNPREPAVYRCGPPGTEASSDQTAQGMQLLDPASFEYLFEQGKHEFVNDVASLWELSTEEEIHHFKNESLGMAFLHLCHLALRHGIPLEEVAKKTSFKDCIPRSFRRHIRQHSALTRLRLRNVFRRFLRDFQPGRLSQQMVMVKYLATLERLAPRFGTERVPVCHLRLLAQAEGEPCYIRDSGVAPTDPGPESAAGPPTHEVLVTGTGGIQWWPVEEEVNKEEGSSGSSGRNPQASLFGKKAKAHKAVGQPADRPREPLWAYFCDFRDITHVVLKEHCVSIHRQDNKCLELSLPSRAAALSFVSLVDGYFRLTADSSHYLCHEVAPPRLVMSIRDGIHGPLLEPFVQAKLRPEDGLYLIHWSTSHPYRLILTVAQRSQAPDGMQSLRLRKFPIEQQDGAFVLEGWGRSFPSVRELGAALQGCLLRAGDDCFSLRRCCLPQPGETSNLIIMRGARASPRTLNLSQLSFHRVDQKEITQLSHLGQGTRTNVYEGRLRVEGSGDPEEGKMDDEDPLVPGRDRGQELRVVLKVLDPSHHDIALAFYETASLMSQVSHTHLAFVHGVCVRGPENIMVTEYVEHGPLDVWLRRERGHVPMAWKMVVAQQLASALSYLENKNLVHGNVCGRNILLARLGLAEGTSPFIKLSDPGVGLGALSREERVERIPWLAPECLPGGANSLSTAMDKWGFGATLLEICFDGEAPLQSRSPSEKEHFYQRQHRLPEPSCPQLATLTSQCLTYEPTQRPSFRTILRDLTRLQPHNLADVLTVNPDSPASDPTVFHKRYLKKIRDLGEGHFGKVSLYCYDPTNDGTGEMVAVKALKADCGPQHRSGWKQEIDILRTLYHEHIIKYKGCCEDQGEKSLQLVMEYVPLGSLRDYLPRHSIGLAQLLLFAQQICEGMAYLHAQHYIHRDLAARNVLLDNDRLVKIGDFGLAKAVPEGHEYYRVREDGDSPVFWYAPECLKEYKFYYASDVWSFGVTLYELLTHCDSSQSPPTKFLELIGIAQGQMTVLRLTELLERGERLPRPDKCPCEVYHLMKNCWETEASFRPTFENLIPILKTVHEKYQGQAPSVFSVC
Chain of Tyrosine-protein kinase JAK2 (O60674 whole entry): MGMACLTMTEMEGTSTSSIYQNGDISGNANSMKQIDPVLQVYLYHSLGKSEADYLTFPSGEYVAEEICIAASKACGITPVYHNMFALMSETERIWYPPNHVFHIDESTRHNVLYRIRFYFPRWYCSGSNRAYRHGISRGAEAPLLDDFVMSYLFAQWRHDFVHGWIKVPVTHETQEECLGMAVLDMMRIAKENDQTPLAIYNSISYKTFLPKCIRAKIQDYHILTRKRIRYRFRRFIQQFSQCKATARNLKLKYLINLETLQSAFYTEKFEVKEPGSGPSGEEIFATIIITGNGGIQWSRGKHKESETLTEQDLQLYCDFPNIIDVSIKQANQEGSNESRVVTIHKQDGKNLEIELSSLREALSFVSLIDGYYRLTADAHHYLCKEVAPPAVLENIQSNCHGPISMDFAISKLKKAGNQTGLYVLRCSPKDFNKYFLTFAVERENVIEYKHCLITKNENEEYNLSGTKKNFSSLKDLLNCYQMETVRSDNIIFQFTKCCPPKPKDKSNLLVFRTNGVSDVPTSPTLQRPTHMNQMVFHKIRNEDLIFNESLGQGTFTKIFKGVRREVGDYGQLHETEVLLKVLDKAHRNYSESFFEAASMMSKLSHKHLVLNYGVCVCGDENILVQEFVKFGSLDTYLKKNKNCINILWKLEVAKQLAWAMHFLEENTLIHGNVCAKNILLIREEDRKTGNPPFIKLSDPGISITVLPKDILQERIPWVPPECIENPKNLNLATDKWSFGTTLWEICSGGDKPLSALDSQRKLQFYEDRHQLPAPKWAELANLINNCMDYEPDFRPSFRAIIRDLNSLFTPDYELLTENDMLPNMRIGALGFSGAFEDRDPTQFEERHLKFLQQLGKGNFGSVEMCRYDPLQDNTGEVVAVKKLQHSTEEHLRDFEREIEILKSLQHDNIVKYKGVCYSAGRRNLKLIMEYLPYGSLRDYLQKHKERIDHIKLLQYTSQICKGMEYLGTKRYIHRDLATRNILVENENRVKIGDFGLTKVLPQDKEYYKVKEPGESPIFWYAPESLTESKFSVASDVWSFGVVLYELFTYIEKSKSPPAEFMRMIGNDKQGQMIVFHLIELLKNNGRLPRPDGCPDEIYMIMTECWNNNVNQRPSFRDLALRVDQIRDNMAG
Chain of Ribosomal protein S6 kinase alpha-4 (Homo sapiens) (O75676 whole entry, looked up): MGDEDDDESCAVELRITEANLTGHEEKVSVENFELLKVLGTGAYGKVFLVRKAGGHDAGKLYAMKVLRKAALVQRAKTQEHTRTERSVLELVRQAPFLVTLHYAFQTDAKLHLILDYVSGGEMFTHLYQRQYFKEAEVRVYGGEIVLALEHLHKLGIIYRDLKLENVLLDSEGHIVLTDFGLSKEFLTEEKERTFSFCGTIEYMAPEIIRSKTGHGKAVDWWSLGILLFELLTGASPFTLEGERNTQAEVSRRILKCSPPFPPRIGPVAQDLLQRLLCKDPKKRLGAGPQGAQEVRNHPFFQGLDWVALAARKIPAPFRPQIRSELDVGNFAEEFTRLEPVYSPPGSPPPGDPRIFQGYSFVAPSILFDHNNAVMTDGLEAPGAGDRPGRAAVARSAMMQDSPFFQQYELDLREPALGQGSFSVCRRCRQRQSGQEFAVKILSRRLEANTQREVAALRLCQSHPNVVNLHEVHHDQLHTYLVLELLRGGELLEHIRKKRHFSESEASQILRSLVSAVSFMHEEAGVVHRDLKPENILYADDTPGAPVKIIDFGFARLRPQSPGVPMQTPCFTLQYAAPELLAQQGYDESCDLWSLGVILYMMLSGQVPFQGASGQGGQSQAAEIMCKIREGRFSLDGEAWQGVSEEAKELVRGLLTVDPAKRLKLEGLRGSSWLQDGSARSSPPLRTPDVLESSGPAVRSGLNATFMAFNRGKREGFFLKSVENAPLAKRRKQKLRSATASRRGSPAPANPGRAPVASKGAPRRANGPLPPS
Chain of Serine/threonine-protein kinase DCLK1 (Homo sapiens) (O15075 whole entry): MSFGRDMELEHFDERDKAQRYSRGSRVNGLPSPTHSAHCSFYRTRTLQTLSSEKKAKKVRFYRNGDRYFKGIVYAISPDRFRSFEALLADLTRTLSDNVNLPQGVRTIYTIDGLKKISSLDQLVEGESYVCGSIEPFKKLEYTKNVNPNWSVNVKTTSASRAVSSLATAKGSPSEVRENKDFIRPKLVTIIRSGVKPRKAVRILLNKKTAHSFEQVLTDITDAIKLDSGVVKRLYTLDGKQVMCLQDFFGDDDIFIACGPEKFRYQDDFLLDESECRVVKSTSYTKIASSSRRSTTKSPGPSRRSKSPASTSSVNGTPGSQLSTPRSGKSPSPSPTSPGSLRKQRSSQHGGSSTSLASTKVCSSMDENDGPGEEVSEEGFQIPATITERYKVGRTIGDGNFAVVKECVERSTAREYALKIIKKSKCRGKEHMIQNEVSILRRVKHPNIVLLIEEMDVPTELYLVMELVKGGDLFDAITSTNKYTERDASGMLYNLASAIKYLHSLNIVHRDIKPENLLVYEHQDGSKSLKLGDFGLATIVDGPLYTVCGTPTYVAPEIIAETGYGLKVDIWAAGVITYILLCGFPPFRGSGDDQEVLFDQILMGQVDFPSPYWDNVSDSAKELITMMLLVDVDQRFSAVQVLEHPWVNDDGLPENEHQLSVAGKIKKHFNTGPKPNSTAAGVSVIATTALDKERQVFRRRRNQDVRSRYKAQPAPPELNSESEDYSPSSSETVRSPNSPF
Chain of Mitogen-activated protein kinase 8 (Homo sapiens) (P45983 whole entry): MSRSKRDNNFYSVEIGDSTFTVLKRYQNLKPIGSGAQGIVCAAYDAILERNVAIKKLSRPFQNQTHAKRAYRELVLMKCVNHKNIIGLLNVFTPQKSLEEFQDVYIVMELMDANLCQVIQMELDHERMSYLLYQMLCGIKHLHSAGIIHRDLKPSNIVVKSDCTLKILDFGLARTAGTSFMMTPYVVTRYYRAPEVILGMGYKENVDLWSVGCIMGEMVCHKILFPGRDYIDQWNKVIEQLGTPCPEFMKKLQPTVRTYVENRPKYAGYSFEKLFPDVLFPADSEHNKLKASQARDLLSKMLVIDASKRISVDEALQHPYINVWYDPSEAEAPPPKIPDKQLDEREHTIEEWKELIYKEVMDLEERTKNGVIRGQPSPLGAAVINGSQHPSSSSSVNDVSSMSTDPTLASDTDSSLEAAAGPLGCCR
Chain of cAMP-dependent protein kinase catalytic subunit PRKX (Homo sapiens) (P51817 whole entry): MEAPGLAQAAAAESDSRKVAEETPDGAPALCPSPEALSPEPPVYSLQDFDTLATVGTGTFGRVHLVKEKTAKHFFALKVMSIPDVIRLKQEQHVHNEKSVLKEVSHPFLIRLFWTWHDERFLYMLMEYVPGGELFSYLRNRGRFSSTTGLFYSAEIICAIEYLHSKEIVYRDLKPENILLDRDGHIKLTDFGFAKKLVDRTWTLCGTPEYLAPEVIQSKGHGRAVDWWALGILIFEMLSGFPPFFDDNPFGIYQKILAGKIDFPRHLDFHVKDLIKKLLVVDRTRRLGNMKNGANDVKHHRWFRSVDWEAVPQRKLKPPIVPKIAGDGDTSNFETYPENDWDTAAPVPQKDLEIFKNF
Chain of Calcium/calmodulin-dependent protein kinase type 1 (Homo sapiens) (Q14012 whole entry, looked up): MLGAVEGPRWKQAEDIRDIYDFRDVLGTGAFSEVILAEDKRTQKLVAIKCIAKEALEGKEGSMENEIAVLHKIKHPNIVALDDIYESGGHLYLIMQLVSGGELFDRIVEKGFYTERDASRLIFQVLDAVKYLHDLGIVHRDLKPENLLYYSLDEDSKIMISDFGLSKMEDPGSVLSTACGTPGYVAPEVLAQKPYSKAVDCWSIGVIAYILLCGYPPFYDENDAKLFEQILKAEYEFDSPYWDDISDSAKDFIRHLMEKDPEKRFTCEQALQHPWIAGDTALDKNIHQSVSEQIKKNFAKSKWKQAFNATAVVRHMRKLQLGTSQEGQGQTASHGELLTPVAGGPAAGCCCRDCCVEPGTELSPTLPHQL

SMILES | IC50 [1] | IC50 [2] | IC50 [3] | Activity [4] | inhibition [5] | MRT last [6] | inhibition [7] | inhibition [8] | inhibition [9] | inhibition [10] | inhibition [11] | MRT last [12] | inhibition [13] | inhibition [14] | inhibition [15]
O=C(CCCCCCn1cc(Nc2ncc(Cl)c(Nc3cccc(Cl)c3)n2)cn1)NO | 10 nM | 67 nM | 41 nM | 68.7% |  |  |  |  |  |  |  |  |  |  | 
O=C(CCCCCn1cc(Nc2ncc(Cl)c(Nc3ccc(Cl)cc3)n2)cn1)NO | 4 nM | 49 nM | 14 nM | 60% | 13% | 16.2 min | 38% | -10% | -1% | 2% | -2% | 21.6 min | 9% | -3% | 37%
